# PostGolgi ctrl: growth inhibition of yeast control strain, primary screen, counter-screen for post-Golgi transport modulator project; inhibition, % at 10 µM; actives 5% (n = 98,000); efflux-deficient yeast background strain, growth absorbance A615, 16 h
# Calb biofilm kill: clotrimazole potentiators killing Candida biofilms, primary screen, with clotrimazole, Alamar Blue | inhibition, % at 6 µM | actives 0.14% (n = 85,000) | C. albicans biofilm + clotrimazole;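 active = inhibition above 20%; inactive = inhibition below 20%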;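 note: preformed 24 hr biofilms exposed to compound for 48 hr; 0% = biofilm without compound and 100% = blank killed by clotrimazole plus chlorhexidine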
# Ecoli tolC: growth inhibitors of E. coli tolC mutant, primary screen, strain BW25113 ΔtolC::kan, 384-well; growth inhibition, % at 10 µM (by protocol); OD615; actives 2.2% (n = 65,000);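 active = growth inhibition at or above a cutoff equal to the mean over every tested compound plus 3 SD, cut at about 60% in these data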;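 note: growth measured after 20 h incubation at 37 °C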
#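 Test system: tolC-deleted E. coli BW25113 | Medium: LB with kanamycin 50 µg/mL | Compound dosing: Single concentration, 10 µM final per compound | Schedule: 37 °C, 20 h exposure | Measured by: OD at 615 nm | Evaluation: Percent growth inhibition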
# FAK blocker: FAK kinase inhibitors, primary screen, biochemical. biochemical FAK kinase activity assay. actives 0.84% (n = 97,000). inhibition, %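 (tested at 7 µM)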. Focal adhesion kinase 1 (Homo sapiens), Q05397. AID 727, 2007; in the data active = inhibition above about 19%;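 note: 0% = DMSO and 100% = reference compound high control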
# Target sequence (Q05397 whole entry, looked up): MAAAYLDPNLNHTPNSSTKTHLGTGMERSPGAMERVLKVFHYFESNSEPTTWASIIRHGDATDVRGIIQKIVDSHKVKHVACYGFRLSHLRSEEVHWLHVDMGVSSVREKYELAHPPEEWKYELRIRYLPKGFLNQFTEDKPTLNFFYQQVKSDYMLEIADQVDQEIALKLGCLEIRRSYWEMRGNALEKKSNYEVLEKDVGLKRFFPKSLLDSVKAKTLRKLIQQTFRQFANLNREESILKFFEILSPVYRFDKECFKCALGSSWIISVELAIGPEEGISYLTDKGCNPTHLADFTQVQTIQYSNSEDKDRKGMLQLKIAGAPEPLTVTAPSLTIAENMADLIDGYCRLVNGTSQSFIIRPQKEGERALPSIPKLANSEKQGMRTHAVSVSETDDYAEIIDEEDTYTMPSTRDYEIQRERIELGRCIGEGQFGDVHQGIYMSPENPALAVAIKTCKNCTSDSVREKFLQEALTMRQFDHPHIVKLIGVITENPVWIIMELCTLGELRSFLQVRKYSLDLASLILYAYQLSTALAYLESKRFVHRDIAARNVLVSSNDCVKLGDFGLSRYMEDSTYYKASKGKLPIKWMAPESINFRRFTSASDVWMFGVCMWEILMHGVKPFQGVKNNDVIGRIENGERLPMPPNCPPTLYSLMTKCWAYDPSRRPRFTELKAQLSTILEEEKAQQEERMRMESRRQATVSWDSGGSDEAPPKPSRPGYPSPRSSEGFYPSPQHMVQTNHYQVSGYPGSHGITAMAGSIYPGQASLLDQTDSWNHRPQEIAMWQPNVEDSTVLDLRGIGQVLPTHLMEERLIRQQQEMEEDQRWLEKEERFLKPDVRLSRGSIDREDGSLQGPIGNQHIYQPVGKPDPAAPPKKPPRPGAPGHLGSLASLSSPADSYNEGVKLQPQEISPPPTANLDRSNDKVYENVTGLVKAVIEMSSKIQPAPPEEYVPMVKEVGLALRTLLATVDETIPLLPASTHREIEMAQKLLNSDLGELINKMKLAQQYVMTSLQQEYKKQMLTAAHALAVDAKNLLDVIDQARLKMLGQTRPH
# Pyk2 oligo antag: antagonists of Pyk2 self-association, primary screen, Q293 cells, FERM NanoBiT luminescence, HTS; Protein-tyrosine kinase 2-beta (Homo sapiens), Q14289; active compounds read low; z-score (the deposit names both 25 µM and 10 µM); actives 0.83% (n = 99,000); AID 1347419, 2020;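 active = Z-score of -3 or lower, scaled per plate to the spread of control and sample wells; inactive = z-score above -3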;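 note: negative z-score means lost luminescence so less FERM oligomerization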
# PostGolgi yeast: phenotypic screen on post-Golgi transport, primary screen | post-Golgi transport phenotypic cell assay | inhibition, % at 10 µM | actives 0.9% (n = 98,000) | AID 739, 2007;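 note: yeast cells grown in 1536-well plates; yeast grown about 18 h at 30C before absorbance read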
# * marks the source's active call; other numbers are inactive results; · = not tested or not shown. A selection: hits, their analogues and other compounds. The true share with any hit is near 6.9%. Cut-off read from the data, not from the text of the source, unless noted: active = inhibition above about 30%; inactive = the rest.
SMILES,PostGolgi ctrl,Calb biofilm kill,Ecoli tolC,FAK blocker,Pyk2 oligo antag,PostGolgi yeast
COC(=O)c1[nH]c2ccc(F)cc2c1NC(=O)CCN1CCN(C(=O)c2ccco2)CC1,32*,4,-10,2,·,0
Cc1ccc(/C=N\NC(=O)c2csnn2)cc1,4,·,·,7,-0.42,-11
O=C(CSc1c(Cl)cccc1Cl)N1CCC(c2nc3ccccc3s2)CC1,20,·,·,6,-1.2,-4
Cn1c(Oc2ccccc2NCc2cccc(Br)c2)cc(=O)n(C)c1=O,38*,5,·,1,-1.6,4
Cc1c(C#N)c(N=CN(C)C)c(C(=O)c2ccc(Br)cc2)n1-c1ccccc1,28,-4,·,-2,0.03,5
COc1ccccc1Oc1cc(F)nc(N)n1,5,·,·,0,-0.24,3
CC(=O)NCCC(=O)NCc1ccc(F)cc1,9,5,·,-2,0.75,-4
CN=c1scc(C)n1/N=C/c1ccc(O)c(O)c1O,6,-1,·,1,-0.7,-5
Cc1nc2ccc(S(=O)(=O)NC(CC(C)C)C(=O)O)cc2s1 (stereo unspecified),18,2,-16,-6,1.3,3
O=C(/C(=C/c1ccc(Cl)cc1)c1nc2ccccc2[nH]1)c1cccs1,101*,·,·,4,-0.47,104*
N#C/C(=C\C1CC=CCC1)c1nc2ccccc2[nH]1 (stereo unspecified),9,·,64*,4,0.23,-6
O=C(O)CNC(=O)c1ccc2c(c1)OCCO2,4,2,-17,-4,2,-20
CCc1ccc(CNC(=O)c2cc3c(C)nc4ccccc4c3o2)cc1,29,4,·,0,·,-1
O=[N+]([O-])c1ccc(CSc2nc3ccccc3o2)cc1,7,·,·,2,0.36,1
COc1ccc(Cn2c(SCc3ccccc3C)nc3cc(OC)c(OC)cc3c2=N)cc1,67*,·,·,11,-0.71,-1
Cc1cc(C)cc(Oc2ncnc3c2ncn3Cc2c(Cl)cccc2Cl)c1,34*,-2,·,-1,-0.55,-1
C=CCc1c(C)nc2c(C(=O)O)cnn2c1C,31*,9,-9,4,0.79,7
O=C1NC2(CCCCCC2)Cc2ccccc21,8,2,·,2,1.2,4
CCC(C)c1ccc(OCCN2CCCC2)cc1 (stereo unspecified),36*,-3,·,1,-0.19,7
O=C(c1cccc(F)c1)N1CCN(c2cc(N3CCCCC3)c(F)cc2[N+](=O)[O-])CC1,52*,·,·,2,1.4,-12
Nc1nc(Cl)cc(N2CCC(c3cc(-c4ccc(Cl)cc4)n[nH]3)CC2)n1,102*,·,·,-1,-1.8,16
CC(=O)c1c(C)n([O-])c2cc(C)ccc2[n+]1=O,5,·,91*,1,-1.1,1
C=CCSc1nnc2c(n1)OC(c1cccnc1)Nc1ccccc1-2 (stereo unspecified),-2,5,-3,-4,0.18,-4
CCOC(=O)c1cn(CC)c2cc(N3CCSCC3)c(F)cc2c1=O,6,4,100*,-2,-0.92,0
COC(=O)Cc1ccc(NC(=O)c2cccs2)cc1,-6,10,-3,-1,-1,-4
SMILES,PostGolgi ctrl,Calb biofilm kill,Ecoli tolC,FAK blocker,Pyk2 oligo antag,PostGolgi yeast
CCn1c(CNC(=O)c2ccco2)nnc1SCC(=O)Nc1cc(C)c(C)cc1Br,2,5,·,0,0.01,3
O=S(=O)(c1ccc(Br)s1)N1CCN(c2ccccn2)CC1,51*,9,14,3,-1.1,2
Nc1nc2sc3c(c2c(=O)s1)CCCC3,39*,10,48,1,-1.1,-1
c1ccc2c(N3CCCCCC3)nc(-c3ccncc3)nc2c1,68*,0,·,3,-0.75,27
CC1(C)C(c2cccs2)=[N+]([O-])C2(CCCCC/C2=N\O)N1O (stereo unspecified),12,4,-17,0,0.1,4
Cc1c(NC2=C(Cl)C(=O)N(c3ccccc3)C2=O)c(=O)n(-c2ccccc2)n1C,31*,0,-5,3,-0.48,7
CCn1c2ccccc2c2cc(/C=N/NC(=O)c3ccccc3C)ccc21,·,·,·,·,-1.1,·
O=Cc1cn(CC(=O)N2CCCc3ccccc32)c2ccccc12,·,5,·,-2,-0.53,·
O=C(Nc1ccc(Cl)cc1)N(Cc1cccs1)Cc1cccs1,35*,4,95*,2,-2.2,2
CCOc1cc(C)c(C(C)C)cc1S(=O)(=O)N1CC(C)OC(C)C1 (stereo unspecified),18,3,68*,-1,-1.8,-5
Cc1cccc(Cn2c(=O)c3c(nc4n3CCCN4Cc3ccccc3)n(C)c2=O)c1,42*,4,74*,0,-1.5,-6
CCCNc1ccc(S(=O)(=O)N(CC)CC)cn1,·,·,·,·,-0.04,·
Cc1c(O)c2c3c(cccc3c1O)C(=O)N(c1ccccc1)C2=O,·,·,·,·,0.65,·
O=C1N=C(N2CCCCC2)SC1=C1CCCCC1,2,5,·,0,-0.24,5
O=C(Oc1cccnc1)c1ccc(Cl)c(Cl)c1,10,4,-2,2,1,-8
COc1cccc(C(N)CC(=O)O)c1 (stereo unspecified),·,-2,-16,·,·,·
CC(C)CNC(=S)NC1CCCC1,4,·,·,1,0.24,14
COc1ccc(S(=O)(=O)N2CCOCC2)c(Cl)c1Cl,30*,4,3,2,-0.38,-1
CCn1c(SCC(=O)NCc2ccccc2)nc2ccccc2c1=O,7,6,-17,-9,0.42,2
Cc1ccc(C(=O)N2CCN(c3ccccc3)CC2)cc1C,-5,-4,5,·,0.17,-5
CC(C)CCNC(=O)C12CN(Cc3ccccc3)CC1C(c1ccc([N+](=O)[O-])cc1)=NO2 (stereo unspecified),17,·,·,-2,·,-1
Brc1cccc(-c2n[nH]c(-c3ccccc3)n2)c1,43*,10,97*,-3,-0.68,11
Cc1ccc(C(=O)CC(=O)c2cc(Cl)ccc2O)cc1,33*,9,·,-1,0.61,4
COc1cccc(C(=O)Nc2c(C)n[nH]c2C)c1,-7,6,-11,-2,1.6,3
Cc1oc2c(c1C(=O)NCc1cc(C(=O)O)co1)CCCC2,0,-1,-15,0,0.03,4
NS(=O)(=O)c1ccc(Nc2nc(-c3ccc4ccccc4c3)cs2)cc1,42*,-3,·,-2,-1.8,-3
Cc1ccc(-n2c(=O)[nH]cc(C(=O)Nc3ccc4c(c3)OCCO4)c2=O)cc1,0,6,0,-4,-3.1*,-10
NC(=O)c1ccsc1NC(=O)c1nc(-c2ccccc2)n(-c2ccccc2)n1,11,·,14,·,-4.4*,73*
